Reference: ChEMBL document CHEMBL1144884, “Synthesis, activity, and molecular modeling studies of novel human aldose reductase inhibitors based on a marine natural product” (J Med Chem, 2003)

How the values were obtained:
[1] = target: T1, Aldo-keto reductase family 1 member B1 (Homo sapiens, UniProt P15121); assay: (§1) In vitro inhibitory activity against recombinant human aldose reductase (ALR2) was determined
[2] = Inhibitory activity on sorbital accumulation in human retinal cells was determined; assay type: functional, cell-based
In short: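 ARPE-19 human retinal cells grown in MEM with 0.5% fetal calf serum plus 50 mM glucose. Compounds added in DMSO, then 16 h at 37 °C under 5% CO2. Cells lysed with 8% perchloric acid and neutralised with KOH. Sorbitol measured by colorimetric kit. IC50 taken as the concentration halving sorbitol accumulation; mean of three experiments.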

[3] = target: T1, Aldo-keto reductase family 1 member B1; assay: In vitro inhibition of recombinant human aldose reductase (ALR2)
In short: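 Recombinant human ALR2 expressed in baculovirus-infected Sf9 cells, purified by dye-affinity chromatography. Assay at 37 °C: 100 mM sodium phosphate pH 6.2, 400 mM ammonium sulfate, 5 mU/mL enzyme, 0.1 mM NADPH. DMSO-dissolved compound preincubated 5 min, then 10 mM glyceraldehyde added; A340 decrease followed 6 min.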

[4] = target: T1, Aldo-keto reductase family 1 member B1; assay: as §1; remark: listed apart in the source
In short: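 Recombinant hALR2 expressed in baculovirus-infected Sf9 cells, purified by affinity chromatography. Run at 37 °C in 100 mM sodium phosphate pH 6.2, 400 mM ammonium sulfate, 5 mU/mL enzyme, 0.1 mM NADPH. Compounds in DMSO preincubated 5 min. Started with 10 mM glyceraldehyde; A340 decrease read over 6 min.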

Oc1c(Oc2cc(Cl)c(Cl)c(Cl)c2O)cc(Cl)c(Cl)c1Cl
IC50 [1]: 3.2 µM
IC50 [2]: 0.24 µM

COc1c(Br)c(Br)c(Br)c(Br)c1Oc1cc(O)cc(Br)c1O
inhibition [3]: 0%

Oc1c(Nc2cc(Br)c(Br)c(Br)c2O)cc(Br)c(Br)c1Br
inhibition [3]: 18%

COC(=O)COc1c(Br)cc(Br)cc1Oc1c(Br)c(Br)c(Br)c(Br)c1OCC(=O)OC
inhibition [3]: 0%

COc1c(Br)cc(Br)cc1Oc1c(Br)c(Br)c(Br)c(Br)c1OC
inhibition [3]: 0%

Oc1ccc(Br)cc1Oc1cc(Br)ccc1O
inhibition [3]: 32%

Oc1c(Br)cc(Br)cc1Oc1c(Br)cc(Br)c(Br)c1O
inhibition [3]: 25%

Oc1cc(Br)c(Br)c(Br)c1Oc1cc(Br)cc(Br)c1O
inhibition [3]: 0%

Oc1c(Oc2cc(Br)c(Br)c(Br)c2O)cc(Br)c(Br)c1Br
IC50 [1]: 5.7 µM
IC50 [2]: 1 µM

Oc1cc(Br)c(Br)cc1Oc1cc(Br)c(Br)cc1O
inhibition [3]: 46%

COc1cc(Br)c(Br)c(Br)c1Oc1cc(Br)cc(Br)c1OC
inhibition [3]: 0%

COc1cc(Br)c(Br)cc1Oc1cc(Br)c(Br)cc1OC
inhibition [3]: 0%

COc1c(Nc2cc(Br)c(Br)c(Br)c2OC)cc(Br)c(Br)c1Br
inhibition [3]: 0%

CC(=O)Oc1c(Br)cc(Br)cc1Oc1c(Br)c(Br)c(Br)c(Br)c1OC(C)=O
inhibition [3]: 0%

Oc1c(Br)cc(Oc2cc(Br)c(Br)c(Br)c2O)c(O)c1Br
IC50 [1]: 4.4 µM
IC50 [2]: 8 µM

Oc1c(Br)cc(Br)cc1Oc1c(O)c(Br)c(Br)c(Br)c1Br
IC50 [4]: 6.4 µM
IC50 [2]: 3 µM

Nc1c(Oc2cc(Br)c(Br)c(Br)c2O)cc(Br)c(Br)c1Br
IC50 [1]: 8.9 µM
IC50 [2]: 6 µM

O=C1NC(=O)[C@@]2(CCOc3ccc(F)cc32)N1 [SORBINIL]
IC50 [2]: 4 µM

Oc1c(Oc2c(O)c(Br)c(Br)c(Br)c2Br)cc(Br)c(Br)c1Br
IC50 [1]: 5.5 µM
IC50 [2]: 7 µM

COc1ccc2c(C(=S)N(C)CC(=O)O)cccc2c1C(F)(F)F [TOLRESTAT]
IC50 [2]: 0.02 µM

Oc1cc(Br)c(O)c(Oc2c(O)c(Br)c(Br)c(Br)c2Br)c1
inhibition [3]: 38%

O=C(O)COc1c(Br)cc(Br)cc1Oc1c(Br)c(Br)c(Br)c(Br)c1OCC(=O)O
IC50 [1]: 25 µM

Oc1c(Oc2cc(Br)c(Br)c(Br)c2O)cc(F)c(Br)c1Br
IC50 [1]: 3.2 µM
IC50 [2]: 11 µM
